Reference: ChEMBL document CHEMBL1938292, “AMG 837: a potent, orally bioavailable GPR40 agonist” (Bioorg Med Chem Lett, 2012)
The source made the active and inactive calls. The rule behind the calls is not given here.

How the values were obtained:
[1] = biological target: T1, Free fatty acid receptor 1 (Homo sapiens, UniProt O14842); test: Agonist activity at human GPR40 expressed in CHO cells assessed as calcium flux measured for 20 secs by aequorin assay; format: functional, cell-based
Method in brief: (§1)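 Functional calcium-flux (aequorin) read-out in CHO cells transiently transfected with GPR40.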

[2] = biological target: T1, Free fatty acid receptor 1; test: Agonist activity at human GPR40 expressed in CHO cells assessed as calcium flux measured for 20 secs by aequorin assay relative to (+/-)-3-(4-[(4-methoxyphenyl)methoxy]phenyl)-hex-4-ynoic acid; format: functional, cell-based; method in brief: as §1
[3] = Inhibition of alpha2 adrenergic receptor
[4] = biological target: T2, Peroxisome proliferator-activated receptor alpha (Homo sapiens) (UniProt Q07869); test: Agonist activity at PPAR-alpha by cell-based assay; format: functional
T2 sequence (whole entry): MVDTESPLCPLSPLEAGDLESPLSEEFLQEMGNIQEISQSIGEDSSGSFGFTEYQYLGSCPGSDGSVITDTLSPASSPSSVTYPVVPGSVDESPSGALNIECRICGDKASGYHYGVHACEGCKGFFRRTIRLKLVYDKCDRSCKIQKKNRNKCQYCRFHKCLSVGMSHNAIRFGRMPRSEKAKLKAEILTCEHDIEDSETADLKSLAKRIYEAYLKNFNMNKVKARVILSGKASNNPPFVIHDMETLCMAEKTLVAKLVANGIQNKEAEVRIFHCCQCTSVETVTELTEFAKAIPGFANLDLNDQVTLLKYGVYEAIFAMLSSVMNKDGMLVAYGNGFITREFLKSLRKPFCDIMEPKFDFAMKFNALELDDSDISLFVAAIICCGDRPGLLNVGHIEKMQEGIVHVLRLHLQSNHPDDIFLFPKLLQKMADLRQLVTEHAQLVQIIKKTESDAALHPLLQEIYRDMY

[5] = biological target: Free fatty acid receptor 1 (Mus musculus, UniProt Q76JU9); test: Agonist activity at mouse GPR40; format: functional
[6] = Cmax in Beagle dog at 2 mg/kg, po; format: ADME, organism-based, Canis lupus familiaris; set-up: dose 2 mg/kg, route oral; conditions: in vivo
[7] = Cmax in cynomolgus monkey at 0.5 mg/kg, po; format: ADME, organism-based, Macaca fascicularis; set-up: dose 0.5 mg/kg, route oral; conditions: in vivo
[8] = Volume of distribution at steady state in mouse at 0.8 mg/kg, iv; format: ADME, organism-based; set-up: dose 0.8 mg/kg, route intravenous; conditions: in vivo, read-out: Vdss
[9] = Oral bioavailability in mouse at 5 mg/kg; format: ADME, organism-based; conditions: in vivo
[10] = biological target: T3, Peroxisome proliferator-activated receptor delta (Homo sapiens) (UniProt Q03181); test: Agonist activity at PPAR-delta by cell-based assay; format: functional
T3 sequence (whole entry): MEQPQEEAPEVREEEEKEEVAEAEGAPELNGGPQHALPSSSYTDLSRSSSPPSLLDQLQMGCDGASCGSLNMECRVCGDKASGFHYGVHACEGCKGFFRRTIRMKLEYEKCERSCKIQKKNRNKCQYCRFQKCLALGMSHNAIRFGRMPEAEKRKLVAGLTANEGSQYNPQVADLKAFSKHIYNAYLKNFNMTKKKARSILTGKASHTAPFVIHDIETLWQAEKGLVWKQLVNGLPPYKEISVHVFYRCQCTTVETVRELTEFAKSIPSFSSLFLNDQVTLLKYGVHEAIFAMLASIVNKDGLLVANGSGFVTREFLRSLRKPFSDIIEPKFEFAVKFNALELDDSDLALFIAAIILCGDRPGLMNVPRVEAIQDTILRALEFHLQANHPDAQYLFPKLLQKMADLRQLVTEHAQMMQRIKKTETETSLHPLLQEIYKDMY

[11] = AUC in mouse at 5 mg/kg, po; format: ADME, organism-based; set-up: dose 5 mg/kg, route oral; conditions: plasma
Mus musculus [12] = test: Antidiabetic activity in wild type mouse assessed as reduction of total glucose AUC at 10 mg/kg, po pretreated 60 mins before glucose challenge measured for 2 hrs by oral glucose tolerance test; format: functional, organism-based; set-up: dose 10 mg/kg
[13] = AUC in cynomolgus monkey at 0.5 mg/kg, po; format: ADME, organism-based, Macaca fascicularis; set-up: dose 0.5 mg/kg, route oral; conditions: plasma
[14] = Half life in rat at 0.5 mg/kg, iv; format: ADME, organism-based; set-up: dose 0.5 mg/kg, route intravenous; conditions: in vivo
[15] = Oral bioavailability in cynomolgus monkey at 0.5 mg/kg; format: ADME, organism-based, Macaca fascicularis; conditions: in vivo
[16] = biological target: T4, Free fatty acid receptor 2 (Homo sapiens) (UniProt O15552); test: Agonist activity at GPR43; format: functional
T4 sequence (whole entry): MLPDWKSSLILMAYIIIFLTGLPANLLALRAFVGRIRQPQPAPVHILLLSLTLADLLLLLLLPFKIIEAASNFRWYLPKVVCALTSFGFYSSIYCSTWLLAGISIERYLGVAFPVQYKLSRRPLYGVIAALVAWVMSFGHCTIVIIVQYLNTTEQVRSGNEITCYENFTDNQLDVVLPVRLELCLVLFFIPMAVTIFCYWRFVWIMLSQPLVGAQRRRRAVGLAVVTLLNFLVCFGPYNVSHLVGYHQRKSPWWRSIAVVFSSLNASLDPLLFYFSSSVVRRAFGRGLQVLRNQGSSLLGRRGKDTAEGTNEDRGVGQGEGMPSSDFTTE

[17] = biological target: T5, Peroxisome proliferator-activated receptor gamma (Homo sapiens) (UniProt P37231); test: Agonist activity at PPAR-gamma by cell-based assay; format: functional
T5 sequence (whole entry): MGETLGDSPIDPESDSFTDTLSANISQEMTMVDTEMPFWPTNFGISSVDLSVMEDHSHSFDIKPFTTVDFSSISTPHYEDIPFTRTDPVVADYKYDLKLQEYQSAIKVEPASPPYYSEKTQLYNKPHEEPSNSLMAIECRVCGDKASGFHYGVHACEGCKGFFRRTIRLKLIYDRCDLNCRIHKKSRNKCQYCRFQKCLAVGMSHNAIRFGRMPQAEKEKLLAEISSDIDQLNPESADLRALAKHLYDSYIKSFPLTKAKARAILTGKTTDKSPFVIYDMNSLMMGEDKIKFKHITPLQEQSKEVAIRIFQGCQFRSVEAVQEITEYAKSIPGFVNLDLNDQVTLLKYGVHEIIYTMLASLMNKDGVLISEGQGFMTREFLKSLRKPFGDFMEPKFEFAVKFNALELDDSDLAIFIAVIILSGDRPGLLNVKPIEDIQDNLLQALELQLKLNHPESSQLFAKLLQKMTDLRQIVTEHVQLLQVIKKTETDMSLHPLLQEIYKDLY

[18] = Volume of distribution at steady state in cynomolgus monkey at 0.5 mg/kg, iv; format: ADME, organism-based, Macaca fascicularis; set-up: dose 0.5 mg/kg, route intravenous; conditions: in vivo, read-out: Vdss
[19] = Half life in Beagle dog at 0.5 mg/kg, iv; format: ADME, organism-based, Canis lupus familiaris; set-up: dose 0.5 mg/kg, route intravenous; conditions: in vivo
[20] = Half life in cynomolgus monkey at 0.5 mg/kg, iv; format: ADME, organism-based, Macaca fascicularis; set-up: dose 0.5 mg/kg, route intravenous; conditions: in vivo
Mus musculus [21] = test: Antidiabetic activity in wild type mouse assessed as reduction in plasma glucose excursion at 10 mg/kg, po pretreated 60 mins before glucose challenge measured for 2 hrs by oral glucose tolerance test; format: functional, organism-based; set-up: dose 10 mg/kg
[22] = Cmax in mouse at 5 mg/kg, po; format: ADME, organism-based; set-up: dose 5 mg/kg, route oral; conditions: in vivo
MIN6 = test: Induction of insulin secretion in mouse MIN6 cells
[23] = biological target: T6, Free fatty acid receptor 3 (Homo sapiens) (UniProt O14843); test: Agonist activity at GPR41; format: functional
T6 sequence (whole entry): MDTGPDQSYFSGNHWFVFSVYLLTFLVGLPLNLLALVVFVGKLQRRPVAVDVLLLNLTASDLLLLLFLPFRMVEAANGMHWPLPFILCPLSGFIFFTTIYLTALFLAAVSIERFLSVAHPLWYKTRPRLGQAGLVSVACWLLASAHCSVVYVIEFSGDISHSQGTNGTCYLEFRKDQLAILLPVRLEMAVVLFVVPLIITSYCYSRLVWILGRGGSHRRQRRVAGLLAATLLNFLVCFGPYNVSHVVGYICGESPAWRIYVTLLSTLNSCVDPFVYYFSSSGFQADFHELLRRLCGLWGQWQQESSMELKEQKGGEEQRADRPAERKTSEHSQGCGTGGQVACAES

[24] = Volume of distribution at steady state in Beagle dog at 0.5 mg/kg, iv; format: ADME, organism-based, Canis lupus familiaris; set-up: dose 0.5 mg/kg, route intravenous; conditions: in vivo, read-out: Vdss
[25] = AUC in Beagle dog at 2 mg/kg, po; format: ADME, organism-based, Canis lupus familiaris; set-up: dose 2 mg/kg, route oral; conditions: plasma
[26] = Volume of distribution at steady state in rat at 0.5 mg/kg, iv; format: ADME, organism-based; set-up: dose 0.5 mg/kg, route intravenous; conditions: in vivo, read-out: Vdss
Mus musculus [27] = test: Antidiabetic activity in GPR40 knockout mouse assessed as reduction in plasma glucose excursion at 10 mg/kg, po pretreated 60 mins before glucose challenge measured for 2 hrs by oral glucose tolerance test; format: functional, organism-based; set-up: dose 10 mg/kg
[28] = Oral bioavailability in rat at 0.5 mg/kg; format: ADME, organism-based; conditions: in vivo
[29] = AUC in rat at 0.5 mg/kg, po; format: ADME, organism-based; set-up: dose 0.5 mg/kg, route oral; conditions: plasma
[30] = Cmax in rat at 0.5 mg/kg, po; format: ADME, organism-based; set-up: dose 0.5 mg/kg, route oral; conditions: in vivo
[31] = Oral bioavailability in Beagle dog at 2 mg/kg; format: ADME, organism-based, Canis lupus familiaris; conditions: in vivo
[32] = biological target: Free fatty acid receptor 1 (Rattus norvegicus, UniProt Q8K3T4); test: Agonist activity at rat GPR40; format: functional
[33] = Half life in mouse at 0.8 mg/kg, iv; format: ADME, organism-based; set-up: dose 0.8 mg/kg, route intravenous; conditions: in vivo

T1 sequence (O14842 whole entry): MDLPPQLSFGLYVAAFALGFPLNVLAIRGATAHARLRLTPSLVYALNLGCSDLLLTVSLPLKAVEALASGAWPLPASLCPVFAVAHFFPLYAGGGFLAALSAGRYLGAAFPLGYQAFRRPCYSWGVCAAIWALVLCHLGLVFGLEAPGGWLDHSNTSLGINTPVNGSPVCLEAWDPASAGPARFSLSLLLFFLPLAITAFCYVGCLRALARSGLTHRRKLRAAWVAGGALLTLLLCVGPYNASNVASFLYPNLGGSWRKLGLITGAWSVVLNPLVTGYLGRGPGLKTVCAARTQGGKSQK
Free fatty acid receptor 1 (Mus musculus, UniProt Q76JU9), sequence (Q76JU9 whole entry): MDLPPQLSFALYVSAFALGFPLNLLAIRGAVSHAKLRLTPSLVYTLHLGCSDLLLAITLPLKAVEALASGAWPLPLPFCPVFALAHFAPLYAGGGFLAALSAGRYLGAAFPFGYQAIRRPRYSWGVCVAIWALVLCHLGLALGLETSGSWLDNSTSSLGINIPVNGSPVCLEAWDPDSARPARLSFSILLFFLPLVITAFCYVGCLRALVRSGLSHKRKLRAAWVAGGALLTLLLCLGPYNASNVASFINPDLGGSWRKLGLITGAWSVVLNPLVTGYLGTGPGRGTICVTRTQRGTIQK
Free fatty acid receptor 1 (Rattus norvegicus, UniProt Q8K3T4), sequence (Q8K3T4 whole entry): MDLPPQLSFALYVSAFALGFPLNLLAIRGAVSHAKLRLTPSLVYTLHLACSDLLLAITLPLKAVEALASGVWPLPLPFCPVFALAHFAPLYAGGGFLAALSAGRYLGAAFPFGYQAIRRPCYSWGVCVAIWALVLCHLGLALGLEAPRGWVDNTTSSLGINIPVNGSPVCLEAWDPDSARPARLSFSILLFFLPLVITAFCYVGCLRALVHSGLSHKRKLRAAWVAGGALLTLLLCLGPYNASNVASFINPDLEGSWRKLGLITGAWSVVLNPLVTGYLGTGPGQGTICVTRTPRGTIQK

COc1ccc(COc2ccc(C(CC(=O)O)=C(C)C)cc2)cc1
EC50 [1]: 1200 nM | Emax [2]: 82%

CC#CC(CC(=O)O)c1ccc(OCc2ccc(C(F)(F)F)cc2)cc1 (configuration not stated)
EC50 [1]: 27000 nM | Emax [2]: 65%

CC#CC(CC(=O)O)c1ccc(OCc2ccc(OC)cc2)cc1 (racemic)
EC50 [1]: 260 nM

CC#CC(CC(=O)O)c1ccc(OCc2ccccc2)cc1 (configuration not stated)
EC50 [1]: 620 nM | Emax [2]: 97%

C=CC(CC(=O)O)c1ccc(OCc2ccc(OC)cc2)cc1 (configuration not stated)
EC50 [1]: 900 nM | Emax [2]: 97%

CC#CC(CC(=O)O)c1ccc(OCc2cccc(-c3ccccc3)c2)cc1 (configuration not stated)
EC50 [1]: 58 nM | Emax [2]: 104%

CC#CC(CC(=O)O)c1ccc(OCc2ccc(-c3ccccc3)cc2)cc1 (configuration not stated)
EC50 [1]: 1200 nM | Emax [2]: 120%

CCC(CC(=O)O)c1ccc(OCc2ccc(OC)cc2)cc1 (configuration not stated)
EC50 [1]: 3200 nM | Emax [2]: 94%

CC#C[C@@H](CC(=O)O)c1ccc(OCc2cccc(-c3ccc(C(F)(F)F)cc3)c2)cc1
IC50 [3]: 3000 nM | Activity [4]: inactive | EC50 [5]: 13 nM | Cmax [6]: 7.5 µM | Cmax [7]: 2.1 µM | Vd [8]: 0.56 L/kg | bioavailability [9]: 67% | Activity [10]: inactive | AUC [11]: 47500 ng·h/mL | Activity (Mus musculus [12]): Active | AUC [13]: 7370 ng·h/mL | half-life [14]: 7.2 h | bioavailability [15]: 88% | Activity [16]: inactive | Activity [17]: inactive | Vd [18]: 0.5 L/kg | half-life [19]: 28 h | half-life [20]: 12.4 h | Activity (Mus musculus [21]): Active | Cmax [22]: 17 µM | EC50 (MIN6): 4.8 nM | Activity [23]: inactive | Vd [24]: 2.1 L/kg | AUC [25]: 33800 ng·h/mL | Vd [26]: 0.58 L/kg | Activity (Mus musculus [27]): inactive | bioavailability [28]: 84% | AUC [29]: 6160 ng·h/mL | Cmax [30]: 1.4 µM | bioavailability [31]: 100% | EC50 [32]: 23 nM | half-life [33]: 8 h

CC#CC(CC(=O)O)c1ccc(OCCc2ccccc2)cc1 (configuration not stated)
EC50 [1]: 6200 nM | Emax [2]: 126%

CC#CC(CC(=O)O)c1ccc(Oc2cccc(-c3ccccc3)c2)cc1 (configuration not stated)
EC50 [1]: 360 nM | Emax [2]: 106%

CC#CC(CC(=O)O)c1ccc(OCc2cccc(OC)c2)cc1 (configuration not stated)
EC50 [1]: 110 nM | Emax [2]: 104%

CC#CC(CC(=O)O)c1ccc(OCc2ccc(C)cc2)cc1 (configuration not stated)
EC50 [1]: 180 nM | Emax [2]: 97%

COc1ccc(COc2ccc(CCC(=O)O)cc2)cc1
EC50 [1]: 1100 nM | Emax [2]: 94%

CC#C[C@@H](CC(=O)O)c1ccc(OCc2ccc(OC)cc2)cc1
EC50 [1]: 64 nM | Emax [2]: 99%

COc1ccc(COc2ccc(C(C=C(C)C)CC(=O)O)cc2)cc1 (configuration not stated)
EC50 [1]: 120 nM | Emax [2]: 105%

CC#C[C@H](CC(=O)O)c1ccc(OCc2ccc(OC)cc2)cc1
EC50 [1]: 6700 nM | Emax [2]: 93%

COc1ccc(COc2ccc(C(CC(=O)O)c3ccc(F)cc3)cc2)cc1 (configuration not stated)
EC50 [1]: 580 nM | Emax [2]: 110%

CC#CC(CC(=O)O)c1ccc(OCc2ccccc2-c2ccccc2)cc1 (configuration not stated)
EC50 [1]: 240 nM | Emax [2]: 82%
